Experiments:
Yellow fever virus = test: Antiviral activity against Yellow fever virus infected in BHK21 cells assessed as inhibition of virus-induced cytopathogenicity after 3 to 4 days by MTT assay; assay type: functional, organism-based; conditions: BHK-21
[1] = tested on: Vesicular stomatitis virus; test: Antiviral activity against Vesicular stomatitis virus infected in african green monkey Vero 76 cells assessed as reduction in plaque number after 2 days by plaque reduction assay; assay type: functional, organism-based; conditions: 48 h
[2] = Selectivity index, ratio of CC50 for african green monkey Vero 76 cells to EC50 for Coxsackievirus B5; assay type: toxicity, cell-based; conditions: read-out: Ratio CC50/EC50
How it was run: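 Mock-infected Vero-76 cells were tested in parallel on the same 24-well plates as the plaque assays (seeding 4 × 10^5 cells/mL, D-MEM with FBS), with serial compound dilutions at 37 °C, 5% CO2. Viability was read after 48–96 h by crystal violet staining. CC50 by linear regression; selectivity index = Vero-76 CC50/EC50 for CVB-5 or RSV.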

[3] = tested on: Bovine viral diarrhea virus 1; test: Antiviral activity against Bovine viral diarrhea virus infected in MDBK cells assessed as inhibition of virus-induced cytopathogenicity after 3 to 4 days by MTT assay; assay type: functional, organism-based; conditions: Bovine viral diarrhea virus isolates and strains
Poliovirus 1 = test: Antiviral activity against Poliovirus type 1 Sabin strain infected in african green monkey Vero 76 cells assessed as reduction in plaque number after 2 days by plaque reduction assay; assay type: functional, organism-based; conditions: Enterovirus C, 48 h
Human alphaherpesvirus 1 = test: Antiviral activity against HSV1 infected in african green monkey Vero 76 cells assessed as reduction in plaque number after 3 days by plaque reduction assay; assay type: functional, organism-based; conditions: Human alphaherpesvirus 1, Vero, 72 h
Vaccinia virus = test: Antiviral activity against Vaccinia Virus infected in african green monkey Vero 76 cells assessed as reduction in plaque number after 3 days by plaque reduction assay; assay type: functional, organism-based; conditions: Orthopoxvirus vaccinia, 72 h
[4] = Cytotoxicity against mock-infected african green monkey Vero 76 cells after 48 to 96 hrs by MTT assay; assay type: cell-based; conditions: chlorocebus sabaeus, mock-infected Vero 76 cells
[5] = Cytotoxicity against mock-infected human MT4 cells after 96 hrs by MTT assay; assay type: cell-based
How it was run: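 Exponentially growing MT-4 cells were seeded at 1 × 10^5 cells/mL in RPMI-1640 with 10% FBS and held at 37 °C, 5% CO2 with serial compound dilutions. Viability was read by MTT after 96 h. CC50 from linear regression against untreated controls.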

Reovirus sp. = test: Antiviral activity against Reovirus type-1 infected in BHK21 cells assessed as inhibition of virus-induced cytopathogenicity after 3 to 4 days by MTT assay; assay type: functional, organism-based; conditions: BHK-21
[6] = tested on: Human immunodeficiency virus 1; test: Antiviral activity against HIV1 infected in human MT4 cells assessed as inhibition of virus-induced cytopathogenicity after 4 days by MTT assay; assay type: functional, organism-based; conditions: Human immunodeficiency virus 1, MT4, 96 h
How it was run: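 MT-4 cells (1 × 10^4/well in RPMI) were infected acutely with HIV-1 IIIB, 100 CCID50 (m.o.i. 0.01), with serial dilutions from 100 µM, 1:5. After 4 days at 37 °C, protection from virus-induced cytopathogenicity was read by MTT. EC50 came from linear regression against untreated controls.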

Coxsackievirus B5 = test: Antiviral activity against Coxsackievirus B5 infected in african green monkey Vero 76 cells assessed as reduction in plaque number after 3 days by plaque reduction assay; assay type: functional, organism-based; conditions: Enterovirus B, 72 h
[7] = Cytotoxicity against mock-infected BHK21 cells after 48 to 96 hrs by MTT assay; assay type: functional; conditions: Mesocricetus auratus, BHK-21
How it was run: (§1)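 Mock-infected MDBK (6 × 10^5 cells/mL; MEM-E, 10% horse serum, 1 mM pyruvate) or BHK (1 × 10^6 cells/mL; MEM-E, 10% FBS) cells were incubated at 37 °C, 5% CO2 with serial dilutions from 100 µM, 1:5. Viability by MTT after 48–96 h. CC50 from linear regression against untreated controls.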

[8] = tested on: Respiratory syncytial virus; test: Antiviral activity against Respiratory syncytial virus infected in african green monkey Vero 76 cells assessed as reduction in plaque number after 5 days by plaque reduction assay; assay type: functional, organism-based; conditions: human respiratory syncytial virus, 120 h
[9] = Cytotoxicity against mock-infected MDBK cells after 48 to 96 hrs by MTT assay; assay type: cell-based, Bos taurus; conditions: cattle; how it was run: as §1

Row | Compound | EC50 (Yellow fever virus) | EC50 [1] | selectivity ratio [2] | EC50 [3] | EC50 (Poliovirus 1) | EC50 (Human alphaherpesvirus 1) | EC50 (Vaccinia virus) | CC50 [4] | CC50 at 96 h [5] | EC50 (Reovirus sp.) | EC50 [6] | EC50 (Coxsackievirus B5) | CC50 [7] | EC50 [8] | CC50 [9]
1 | COCCn1c(Cc2ccc(Cl)c(Cl)c2)nc2cc(C(F)(F)F)ccc21 | > 100 µM | > 100 µM | > 8.33 | > 100 µM | > 100 µM | > 100 µM | > 100 µM | > 100 µM | > 100 µM | > 100 µM | > 100 µM | 12 µM | > 100 µM | > 100 µM | > 100 µM
2 | Cc1nc2cc(C(F)(F)F)ccc2n1C[C@@H]1CCCN2CCCC[C@H]12 | 27 µM | > 100 µM | > 2.13 | > 100 µM | > 100 µM | > 100 µM | 23 µM | > 100 µM | > 100 µM | > 100 µM | > 100 µM | 47 µM | > 100 µM | > 100 µM | > 100 µM
3 | c1ccc2[nH]c(SC[C@@H]3CCCN4CCCC[C@H]34)nc2c1 | > 100 µM | > 100 µM | > 2.08 | > 100 µM | > 100 µM | > 100 µM | > 100 µM | > 100 µM | > 100 µM | > 100 µM | > 100 µM | 48 µM | > 100 µM | > 100 µM | > 100 µM
4 | FC(F)(F)c1ccc2c(c1)nc(Cc1ccccc1)n2C[C@H]1CCCN2CCCC[C@H]12 | > 100 µM | > 100 µM | 1.24 | > 100 µM | > 100 µM | > 100 µM | > 100 µM | 93 µM | 100 µM | > 100 µM | > 100 µM | 75 µM | 25 µM | > 100 µM | 28 µM
5 | c1ccc(-n2c(C[C@@H]3CCCN4CCCC[C@H]34)nc3ccccc32)cc1 | > 100 µM | > 100 µM | > 2.04 | 89 µM | > 100 µM | > 100 µM | > 100 µM | > 100 µM | 33 µM | > 100 µM | > 100 µM | 49 µM | 30 µM | > 100 µM | > 100 µM
6 | FC(F)(F)c1ccc2c(c1)nc(CC1CCCC1)n2C[C@@H]1CCCN2CCCC[C@H]12 | > 100 µM | > 100 µM | > 9.09 | > 100 µM | > 100 µM | > 100 µM | > 100 µM | > 100 µM | 11 µM | > 100 µM | > 100 µM | 11 µM | 32 µM | > 100 µM | 35 µM
7 | FC(F)(F)c1ccc2c(c1)nc(-c1ccc(Cl)cc1)n2C[C@@H]1CCCN2CCCC[C@H]12 | > 100 µM | > 100 µM | 1.71 | > 100 µM | > 100 µM | > 100 µM | > 100 µM | 24 µM | 24 µM | > 100 µM | > 100 µM | 14 µM | 75 µM | > 100 µM | 40 µM
8 | Clc1ccc(Cc2nc3cc(Cl)c(Cl)cc3n2C[C@@H]2CCCN3CCCC[C@H]23)cc1 | > 100 µM | > 100 µM | > 3.57 | > 100 µM | > 100 µM | > 100 µM | > 100 µM | > 100 µM | 17 µM | > 100 µM | > 100 µM | 28 µM | 30 µM | > 100 µM | > 100 µM
9 | Clc1ccc2nc(-c3ccccc3)n([C@@H]3CCCN4CCCC[C@H]34)c2c1 | > 100 µM | > 100 µM | > 3.12 | 40 µM | > 100 µM | > 100 µM | > 100 µM | ≥ 100 µM | > 100 µM | > 100 µM | > 100 µM | 32 µM | > 100 µM | > 100 µM | > 100 µM
10 | c1ccc(-c2nc3ccccc3n2[C@H]2CCCN3CCCC[C@H]23)cc1 | > 100 µM | 68 µM | > 1.25 | > 100 µM | > 100 µM | > 100 µM | > 100 µM | ≥ 100 µM | > 100 µM | > 100 µM | > 100 µM | 80 µM | > 100 µM | > 100 µM | > 100 µM
11 | CCN(CC)CCCn1c(Cc2ccc(Cl)c(Cl)c2)nc2cc(C(F)(F)F)ccc21 | > 100 µM | > 100 µM | > 5.88 | > 100 µM | 63 µM | > 100 µM | > 100 µM | > 100 µM | 40 µM | > 100 µM | > 100 µM | 17 µM | > 100 µM | > 100 µM | 26 µM
12 | Nc1ccc(Cc2nc3ccccc3[nH]2)cc1 | > 100 µM | > 100 µM | > 5.88 | > 100 µM | 58 µM | > 100 µM | > 100 µM | > 100 µM | > 100 µM | > 100 µM | > 100 µM | 17 µM | > 100 µM | > 100 µM | > 100 µM
13 | c1ccc2[nH]c(CC3CCCC3)nc2c1 | > 100 µM | > 100 µM | > 4.76 | > 100 µM | > 100 µM | > 100 µM | > 100 µM | > 100 µM | > 100 µM | > 100 µM | > 100 µM | 21 µM | > 100 µM | > 100 µM | > 100 µM
14 | C[C@@]1(O)[C@H](O)[C@@H](CO)O[C@H]1n1cnc2c(=O)[nH]c(N)nc21 [2'-B-METHYL-GUANOSINE] | > 100 µM | > 100 µM | > 5 | – | > 100 µM | > 100 µM | > 100 µM | > 100 µM | > 100 µM | 2.4 µM | – | 20 µM | 90 µM | > 100 µM | > 100 µM
15 | FC(F)(F)c1ccc2c(c1)nc(-c1ccccc1)n2C[C@@H]1CCCN2CCCC[C@H]12 | > 100 µM | > 100 µM | – | > 100 µM | > 100 µM | > 100 µM | > 100 µM | 90 µM | 46 µM | > 100 µM | > 100 µM | > 100 µM | 75 µM | > 100 µM | 35 µM
16 | Clc1ccc(Cc2nc3cc(Cl)c(Cl)cc3[nH]2)cc1 | > 100 µM | > 100 µM | – | > 100 µM | > 100 µM | > 100 µM | > 100 µM | 71 µM | 37 µM | > 100 µM | > 100 µM | > 100 µM | > 100 µM | > 100 µM | 9 µM

From ChEMBL document CHEMBL3351523 (Bioorg Med Chem, 2014)
